Experimental data published in ChEMBL document CHEMBL1136929 (J Med Chem, 2009).
Activity calls are given as the source filed them. The calls are words filed in the database; no cut-off is given here.

tested on: Jurkat; assay: Cytotoxicity against human Jurkat cells at 10 uM after 48 hrs by WST1 assay in presence of AM630; format: functional, cell-based; settings: not given
How it was run: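 Jurkat cells (2 × 10⁴ per well) in serum-free medium, after 2 h, exposed to compound (10 µM) together with CB2 antagonist AM630 (1 µM) for 48 h. Viability by WST-1 (60 min, 37 °C, A450) against solvent controls. Two experiments in triplicate.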

Question: With `COc1ccc(C(=O)c2c(C)n(CCN3CCOCC3)c3cc(I)ccc23)cc1` as the compound, how does the Activity read?
Answer: Its Activity is “inactive”.

tested on: not listed separately; assay: Cytotoxicity against human U87MG cells at 10 uM after 48 hrs by WST1 assay; format: functional, U-87MG ATCC; settings: not given
How it was run: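 U87MG cells (4 × 10³ per well) in serum-free medium, attached 24 h, then exposed to compound at 10 µM for 48 h (DMSO stock diluted in medium). Viability inhibition by WST-1 (60 min, 37 °C, A450) compared with solvent-treated controls.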

Question: Which Activity does the source give for `CC1CCC(NC(=O)c2cc3cccnc3n(Cc3ccccc3)c2=O)CC1` (centres undefined) here?
Answer: Its Activity is 20%.

Question: For `CCCn1c(C)c(C(=O)c2cccc3ccccc23)c2ccccc21`, which Activity is on record?
Answer: Its Activity is 20%.

molecular target: Cannabinoid receptor 1 (Homo sapiens, UniProt P21554); assay: Displacement of [3H]CP-55940 from human recombinant CB1 receptor expressed in HEK293 cells; format: cell-based; settings: not given
Sequence (P21554 whole entry): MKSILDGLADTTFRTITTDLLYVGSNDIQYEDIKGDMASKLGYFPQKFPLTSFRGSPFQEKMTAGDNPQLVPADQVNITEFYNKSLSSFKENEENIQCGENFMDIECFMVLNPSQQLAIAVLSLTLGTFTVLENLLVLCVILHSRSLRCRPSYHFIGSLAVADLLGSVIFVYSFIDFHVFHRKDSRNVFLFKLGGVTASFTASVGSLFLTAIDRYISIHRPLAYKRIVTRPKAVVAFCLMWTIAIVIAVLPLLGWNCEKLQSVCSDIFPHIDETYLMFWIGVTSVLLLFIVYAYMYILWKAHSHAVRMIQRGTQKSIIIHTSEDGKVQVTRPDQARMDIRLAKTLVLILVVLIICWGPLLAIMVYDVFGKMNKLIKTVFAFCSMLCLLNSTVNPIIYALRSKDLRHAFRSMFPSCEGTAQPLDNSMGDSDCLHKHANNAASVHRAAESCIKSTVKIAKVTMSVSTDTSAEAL

Question: With `O=C(NC1CCCCC1)c1cc2cccnc2n(Cc2ccc(F)cc2)c1=O` as the compound, how does the Ki read?
Answer: Its Ki is 0.056 µM.

Question: For `C[C@H]1CC[C@H](NC(=O)c2cc3cccnc3n(Cc3ccccc3)c2=O)CC1`, which Ki is on record?
Answer: The Ki was 5.25 µM.

Question: With `O=C(NC1CCCCC1)c1cc2cccnc2n(Cc2ccccc2)c1=O` as the compound, how does the Ki read?
Answer: The Ki was 0.56 µM.

Question: For `C[C@H]1CC[C@@H](NC(=O)c2cc3cccnc3n(Cc3ccccc3)c2=O)CC1`, which Ki is on record?
Answer: Its Ki is 1.52 µM.

Question: With `O=C(NCCc1ccc(F)cc1)c1cc2cccnc2n(Cc2ccccc2)c1=O` as the compound, how does the Ki read?
Answer: The Ki was 6.95 µM.

Question: Which Ki does the source give for `CC1CCC(NC(=O)c2cc3cccnc3n(Cc3ccccc3)c2=O)CC1` (centres undefined) here?
Answer: Its Ki is 1.6 µM.

Question: Which Ki does the source give for `CC1CCC(NC(=O)c2cc3cccnc3n(Cc3ccc(F)cc3)c2=O)CC1` (centres undefined) here?
Answer: Its Ki is 0.2 µM.

Question: With `O=C(NC1CCCCCC1)c1cc2cccnc2n(Cc2ccc(F)cc2)c1=O` as the compound, how does the Ki read?
Answer: The Ki was 0.0096 µM.

Question: With `O=C(NC1CCCCC1)c1cc2cccnc2n(CCN2CCOCC2)c1=O` as the compound, how does the Ki read?
Answer: Its Ki is 0.56 µM.

Question: With `O=C(NC1CCCCCC1)c1cc2cccnc2n(CCN2CCOCC2)c1=O` as the compound, how does the Ki read?
Answer: Its Ki is 0.018 µM.

Question: Which Ki does the source give for `C[C@H]1CC[C@@H](NC(=O)c2cc3cccnc3n(Cc3ccc(F)cc3)c2=O)CC1` here?
Answer: Its Ki is 0.2 µM.

Question: Which Ki does the source give for `CCCCn1c(=O)c(C(=O)NC2CCCCC2)cc2cccnc21` here?
Answer: Its Ki is 5.6 µM.

Question: Which Ki does the source give for `O=C(NC1CCCCCC1)c1cc2cccnc2n(Cc2ccccc2)c1=O` here?
Answer: Its Ki is 0.96 µM.

Question: With `CC1CCC(NC(=O)c2cc3cccnc3n(CCN3CCOCC3)c2=O)CC1` (centres undefined) as the compound, how does the Ki read?
Answer: The Ki was 1 µM.

Question: With `C[C@H]1CC[C@H](NC(=O)c2cc3cccnc3n(Cc3ccc(F)cc3)c2=O)CC1` as the compound, how does the Ki read?
Answer: Its Ki is 0.3 µM.

molecular target: Cannabinoid receptor 2 (Homo sapiens, UniProt P34972); assay: Displacement of [3H]CP-55940 from human recombinant CB2 receptor expressed in HEK293 cells; format: cell-based; settings: not given
Sequence (P34972 whole entry): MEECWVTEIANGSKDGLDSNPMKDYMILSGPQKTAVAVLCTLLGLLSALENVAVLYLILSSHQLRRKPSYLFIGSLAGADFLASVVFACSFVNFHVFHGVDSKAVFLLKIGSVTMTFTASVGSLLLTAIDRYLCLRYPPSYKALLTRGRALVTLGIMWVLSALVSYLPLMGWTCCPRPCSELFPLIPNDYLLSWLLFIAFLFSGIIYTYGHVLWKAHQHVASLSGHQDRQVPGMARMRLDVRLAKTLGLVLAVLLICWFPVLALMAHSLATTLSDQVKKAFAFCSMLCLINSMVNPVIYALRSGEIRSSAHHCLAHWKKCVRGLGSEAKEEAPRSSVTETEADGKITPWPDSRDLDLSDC

Question: With `O=C(NC1CCCCC1)c1cc2cccnc2n(Cc2ccc(F)cc2)c1=O` as the compound, how does the Ki read?
Answer: Its Ki is 0.0022 µM.

Question: With `C[C@H]1CC[C@H](NC(=O)c2cc3cccnc3n(Cc3ccccc3)c2=O)CC1` as the compound, how does the Ki read?
Answer: The Ki was 0.0398 µM.

Question: For `CCCC(C)(C)c1ccc2c(c1)OC(C)(C)[C@@H]1CC=C(C)C[C@@H]21`, which Ki is on record?
Answer: Its Ki is 0.003 µM.

Question: With `O=C(NC1CCCCC1)c1cc2cccnc2n(Cc2ccccc2)c1=O` as the compound, how does the Ki read?
Answer: The Ki was 0.031 µM.

Question: With `C[C@H]1CC[C@@H](NC(=O)c2cc3cccnc3n(Cc3ccccc3)c2=O)CC1` as the compound, how does the Ki read?
Answer: Its Ki is 0.0058 µM.

Question: Which Ki does the source give for `O=C(NCCc1ccc(F)cc1)c1cc2cccnc2n(Cc2ccccc2)c1=O` here?
Answer: Its Ki is 0.0698 µM.

Question: Which Ki does the source give for `CC1CCC(NC(=O)c2cc3cccnc3n(Cc3ccccc3)c2=O)CC1` (centres undefined) here?
Answer: Its Ki is 0.0078 µM.

Question: For `CC1CCC(NC(=O)c2cc3cccnc3n(Cc3ccc(F)cc3)c2=O)CC1` (centres undefined), which Ki is on record?
Answer: The Ki was 0.0009 µM.

Question: Which Ki does the source give for `O=C(NC1CCCCCC1)c1cc2cccnc2n(Cc2ccc(F)cc2)c1=O` here?
Answer: The Ki was 0.0007 µM.

Question: For `O=C(NC1CCCCC1)c1cc2cccnc2n(CCN2CCOCC2)c1=O`, which Ki is on record?
Answer: Its Ki is 0.0079 µM.

Question: For `O=C(NC1CCCCCC1)c1cc2cccnc2n(CCN2CCOCC2)c1=O`, which Ki is on record?
Answer: Its Ki is 0.003 µM.

Question: Which Ki does the source give for `C[C@H]1CC[C@@H](NC(=O)c2cc3cccnc3n(Cc3ccc(F)cc3)c2=O)CC1` here?
Answer: The Ki was 0.0007 µM.

Question: For `CCCCn1c(=O)c(C(=O)NC2CCCCC2)cc2cccnc21`, which Ki is on record?
Answer: Its Ki is 0.07 µM.

Question: With `O=C(NC1CCCCCC1)c1cc2cccnc2n(Cc2ccccc2)c1=O` as the compound, how does the Ki read?
Answer: The Ki was 0.022 µM.

Question: Which Ki does the source give for `CC1CCC(NC(=O)c2cc3cccnc3n(CCN3CCOCC3)c2=O)CC1` (centres undefined) here?
Answer: Its Ki is 0.0019 µM.

Question: Which Ki does the source give for `C[C@H]1CC[C@H](NC(=O)c2cc3cccnc3n(Cc3ccc(F)cc3)c2=O)CC1` here?
Answer: Its Ki is 0.009 µM.

tested on: Jurkat; assay: Cytotoxicity against human Jurkat cells after 48 hrs by WST1 assay; format: functional, cell-based; settings: not given
How it was run: (§1)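 Jurkat (2 × 10⁴ per well, 2 h settling) or U87MG (4 × 10³ per well, 24 h attachment) cells in serum-free medium. Exposed to compound (0.1-10 µM; DMSO stocks diluted in medium) for 48 h. Viability read by WST-1 (60 min, 37 °C, A450) against solvent controls, blank-subtracted. IC50 is the concentration giving 50% of control absorbance. Three experiments in triplicate.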

Question: With `CC1CCC(NC(=O)c2cc3cccnc3n(Cc3ccccc3)c2=O)CC1` (centres undefined) as the compound, how does the Activity read?
Answer: The Activity was “Dose-dependent effect”.

Question: What about the IC50 of the same compound?
Answer: Its IC50 is 5.98 µM.

Question: For `CCCn1c(C)c(C(=O)c2cccc3ccccc23)c2ccccc21`, which IC50 is on record?
Answer: Its IC50 is 9.6 µM.

tested on: not listed separately; assay: Cytotoxicity against human U87MG cells after 48 hrs by WST1 assay; format: functional, cell-based; settings: u-87mg atcc; how it was run: as §1

Question: With `CC1CCC(NC(=O)c2cc3cccnc3n(Cc3ccccc3)c2=O)CC1` (centres undefined) as the compound, how does the IC50 read?
Answer: Its IC50 is “Not Active”.

Question: With `CCCn1c(C)c(C(=O)c2cccc3ccccc23)c2ccccc21` as the compound, how does the IC50 read?
Answer: Its IC50 is “Not Active”.
